molecular target: T1, NAD-dependent protein deacetylase sirtuin-1 (Homo sapiens, UniProt Q96EB6); test: Inhibition of human recombinant GST-tagged SIRT1 after 4 hrs by homogeneous fluorescent deacetylase assay
T1 sequence (Q96EB6 whole entry): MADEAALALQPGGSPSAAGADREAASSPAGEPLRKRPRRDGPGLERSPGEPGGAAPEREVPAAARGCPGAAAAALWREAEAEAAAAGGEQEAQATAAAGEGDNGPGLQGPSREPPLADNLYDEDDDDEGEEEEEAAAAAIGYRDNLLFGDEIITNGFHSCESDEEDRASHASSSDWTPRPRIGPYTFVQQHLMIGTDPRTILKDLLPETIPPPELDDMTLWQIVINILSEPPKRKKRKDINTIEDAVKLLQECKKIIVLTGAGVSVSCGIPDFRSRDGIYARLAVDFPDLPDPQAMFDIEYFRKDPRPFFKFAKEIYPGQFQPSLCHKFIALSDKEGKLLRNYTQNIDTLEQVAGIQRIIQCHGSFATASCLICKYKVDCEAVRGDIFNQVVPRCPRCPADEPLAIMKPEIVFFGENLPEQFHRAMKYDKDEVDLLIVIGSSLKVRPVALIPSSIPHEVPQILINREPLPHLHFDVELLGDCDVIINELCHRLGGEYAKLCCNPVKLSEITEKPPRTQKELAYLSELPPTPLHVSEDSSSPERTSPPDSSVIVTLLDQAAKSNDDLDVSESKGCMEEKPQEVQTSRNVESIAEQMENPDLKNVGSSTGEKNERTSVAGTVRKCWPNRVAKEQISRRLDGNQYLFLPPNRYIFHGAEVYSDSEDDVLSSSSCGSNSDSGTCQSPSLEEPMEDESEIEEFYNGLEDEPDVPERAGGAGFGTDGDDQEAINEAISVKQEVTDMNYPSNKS
In short: (§1)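 Recombinant enzyme incubated with Z-(Ac)Lys-AMC (10.5 μM), NAD (500 μM) and inhibitor added from DMSO stock, 4 h at 37 °C. Enzyme amount set for 10–30% substrate conversion without inhibitor. Trypsin (1 mg/mL) plus nicotinamide (8 mM) added, 20 min at 37 °C. Fluorescence read at ex 390/em 460 nm. Inhibition calculated from remaining substrate versus no-inhibitor control. Run at least in duplicate.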

| IC50 [µM] | SMILES |
| --- | --- |
| 31 | Nc1ncnc2c1nc(-c1ccccc1)n2[C@@H]1O[C@H](COP(=O)(O)O)[C@@H](O)[C@H]1O |

molecular target: T2, NAD-dependent protein deacetylase sirtuin-2 (Homo sapiens, UniProt Q8IXJ6); test: Inhibition of human recombinant N-terminally His6-tagged SIRT2 after 4 hrs by homogeneous fluorescent deacetylase assay; in short: as §1
T2 sequence (Q8IXJ6 whole entry): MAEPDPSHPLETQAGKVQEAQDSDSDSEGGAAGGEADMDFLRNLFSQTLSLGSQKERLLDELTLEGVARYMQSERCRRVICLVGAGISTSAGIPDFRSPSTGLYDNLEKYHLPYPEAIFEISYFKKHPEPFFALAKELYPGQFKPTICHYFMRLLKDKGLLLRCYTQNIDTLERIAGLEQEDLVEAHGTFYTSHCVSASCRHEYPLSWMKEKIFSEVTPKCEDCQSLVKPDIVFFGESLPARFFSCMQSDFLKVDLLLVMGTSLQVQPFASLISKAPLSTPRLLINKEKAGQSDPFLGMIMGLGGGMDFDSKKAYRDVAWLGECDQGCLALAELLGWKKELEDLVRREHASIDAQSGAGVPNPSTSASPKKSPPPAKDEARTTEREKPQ

| SMILES | IC50 [µM] |
| --- | --- |
| COc1ccc(-c2nc3c(N)ncnc3n2[C@@H]2O[C@H](COP(=O)(O)OP(=O)([O-])OC[C@H]3O[C@@H]([n+]4cccc(C(N)=O)c4)[C@H](O)[C@@H]3O)[C@@H](O)[C@H]2O)cc1 | 43 |
| Cc1ccc(-c2nc3c(N)ncnc3n2[C@@H]2O[C@H](COP(=O)(O)OP(=O)([O-])OC[C@H]3O[C@@H]([n+]4cccc(C(N)=O)c4)[C@H](O)[C@@H]3O)[C@@H](O)[C@H]2O)cc1 | 52 |
| NC(=O)c1ccc[n+]([C@@H]2O[C@H](COP(=O)([O-])OP(=O)(O)OC[C@H]3O[C@@H](n4c(Br)nc5c(N)ncnc54)[C@H](O)[C@@H]3O)[C@@H](O)[C@H]2O)c1 | 28 |
| NC(=O)c1ccc[n+]([C@@H]2O[C@H](COP(=O)([O-])OP(=O)(O)OC[C@H]3O[C@@H](n4c(-c5ccccc5)nc5c(N)ncnc54)[C@H](O)[C@@H]3O)[C@@H](O)[C@H]2O)c1 | 123 |

Now from value to compound:

| IC50 [µM] | SMILES |
| --- | --- |
| 29 | Nc1ncnc2c1nc(-c1ccccc1)n2[C@@H]1O[C@H](COP(=O)(O)O)[C@@H](O)[C@H]1O |
| 35 | NC(=O)c1ccc[n+]([C@@H]2O[C@H](COP(=O)([O-])OP(=O)(O)OC[C@H]3O[C@@H](n4c(-c5ccc(Cl)cc5)nc5c(N)ncnc54)[C@H](O)[C@@H]3O)[C@@H](O)[C@H]2O)c1 |

Source: ChEMBL document CHEMBL1773060, “Two-step synthesis of novel, bioactive derivatives of the ubiquitous cofactor nicotinamide adenine dinucleotide (NAD)” (J Med Chem, 2011)
